# Data reported in ChEMBL document CHEMBL4811246, “New organoselenides (NSAIDs-Se derivatives) as potential anticancer agents: Synthesis, biological evaluation and in silico calculations” (Eur J Med Chem, 2021).
# Activity calls are given as the source filed them. The calls are words filed in the database; no cut-off is given here.
# How the values were obtained:
# Caco-2 = assay: Cytotoxicity against human Caco2 cells assessed as reduction in cell viability measured upto 72 hrs by MTT assay; assay type: functional, cell-based; conditions: Caco-2, 72 h
# Summary of the method: (§1)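 ATCC cells grown in RPMI 1640 with 10% FBS and penicillin/streptomycin at 37 °C, 5% CO2. Cells seeded at 1×10^4 per well and allowed 24 h to attach, then exposed to graded compound concentrations for 24, 48 and 72 h, DMSO kept below 1.25%. MTT added 3 h before the end, formazan dissolved in DMSO, OD read at 570 nm. IC50 from viability, three repetitions, mean ± SD.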
# BGC-823 [1] = assay: Cytotoxicity against human BGC-823 cells assessed as reduction in cell viability measured upto 72 hrs by MTT assay; assay type: functional, cell-based; conditions: BGC-823, 72 h; summary of the method: as §1
# PC-3 = assay: Cytotoxicity against human PC-3 cells assessed as reduction in cell viability measured upto 72 hrs by MTT assay; assay type: functional, cell-based; conditions: PC-3, 72 h; summary of the method: as §1
# MCF7 = assay: Cytotoxicity against human MCF7 cells assessed as reduction in cell viability measured upto 72 hrs by MTT assay; assay type: functional, cell-based; conditions: MCF7, 72 h; summary of the method: as §1
# [2] = Antioxidant activity assessed as bleomycin-Fe2+-induced DNA degradation by measuring absorbance at 0.1 mg/ml after 1 hr; assay type: functional; parameters: unit not given here
# Summary of the method: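 Stopped with EDTA, then TBA (1% w/v) and HCl (25% v/v) added and heated 80 °C for 30 min. After cooling on ice, DNA damage read as absorbance increase at 532 nm. L-ascorbic acid positive control.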
# [3] = Antioxidant activity assessed as DPPH radical scavenging activity incubated for 30 mins under dark condition relative to vitamin C; assay type: functional
# [4] = Antioxidant activity assessed as DPPH radical scavenging activity incubated for 30 mins under dark condition relative to control; assay type: functional; parameters: concentration or dose not given beside the values
# Summary of the method: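 DPPH radical scavenging: test samples at a range of concentrations mixed with DPPH solution and held 30 min in the dark, then absorbance read at 517 nm. Ascorbic acid and ebselen served as positive controls and DMSO as negative control. % activity = [(control A − sample A)/control A] × 100. Mean ± SD of three independent experiments.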
# [5] = Antioxidant activity assessed as GPx-like activity by measuring oxidation of NADPH to NADP+ by NADPH-reductase coupled assay; assay type: functional
# Summary of the method: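 NADPH/glutathione reductase coupled GPx-like assay: 50 mM phosphate buffer with 0.1% Triton X-100, NADPH reagent containing GSH, glutathione reductase and NADPH, and compound (0.01 ml of 41 mM). Reaction started with H2O2 (0.8 mM), and A340 decrease followed over 3 min to give ΔA/min. Values background-corrected for the H2O2 plus GSH reaction. Ebselen positive control.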
# BGC-823 [6] = assay: Induction of apoptosis in human BGC-823 cells assessed as upregulation of IL-2 protein expression at IC50 after 48 hrs by ELISA; assay type: functional, cell-based
# Summary of the method: (§2)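 Cells harvested with trypsin and lysed by freeze-thaw in liquid nitrogen, then total protein isolated. Bcl-2 and IL-2 quantified by ELISA, read at 450 nm.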
# BGC-823 [7] = assay: Induction of apoptosis in human BGC-823 cells assessed as down regulation of Bcl-2 protein expression at IC50 after 48 hrs by ELISA; assay type: functional, cell-based; summary of the method: as §2
# BGC-823 [8] = assay: Induction of apoptosis in human BGC-823 cells assessed as upregulation of caspase-3 protein expression at IC50 after 48 hrs by ELISA; assay type: functional, cell-based
SMILES,IC50 (Caco-2) [µM],IC50 (BGC-823 [1]) [µM],IC50 (PC-3) [µM],IC50 (MCF7) [µM],Activity [2],fold change (FC) [3],inhibition [4] [%],Activity [5],Activity (BGC-823 [6]),Activity (BGC-823 [7]),Activity (BGC-823 [8])
CC(C)Cc1ccc(C(C)C(=O)O)cc1 (stereo not given) [IBUPROFEN],> 50,> 50,> 50,> 50,–,–,–,–,–,–,–
CC(=O)Oc1ccccc1C(=O)O [ASPIRIN],> 50,> 50,> 50,> 50,–,–,–,–,–,–,–
CCc1cccc2c3c([nH]c12)C(CC)(CC(=O)OCCC[Se]C#N)OCC3 (stereo not given),11.5,21.4,31.4,14.4,69.4,0.3,30.4,–,–,–,–
CC1=C(CC(=O)OCCC[Se]C(F)(F)F)c2cc(F)ccc2/C1=C\c1ccc([S+](C)[O-])cc1 (stereo not given),16.4,14.4,11.6,19.6,73.7,0.5,44.9,Active,–,–,–
COc1ccc2cc(C(C)C(=O)OCCC[Se]C#N)ccc2c1 (stereo not given),21.5,17.3,22,32.8,81.6,–,24.6,–,–,–,–
O=C1O[C@H]([C@@H](O)CO)C(O)=C1O,–,–,–,–,297,1,96.4,–,–,–,–
CC(C(=O)OCCC[Se]C(F)(F)F)c1ccc(-c2ccccc2)c(F)c1 (stereo not given),4.5,2.5,3.3,2.7,119,0.8,73.5,–,Active,Active,Active
CC(C)Cc1ccc(C(C)C(=O)OCCC[Se]C(F)(F)F)cc1 (stereo not given),9.5,14.3,10.4,9.9,95.7,0.5,48.5,Active,–,–,–
O=C(OCCC[Se]C(F)(F)F)c1ccccc1Nc1cccc(C(F)(F)F)c1,3.5,2.7,5.8,4.2,115,0.7,68.6,–,Active,Active,Active
CC(C)Cc1ccc(C(C)C(=O)OCCC[Se]C#N)cc1 (stereo not given),14.5,24.5,22.5,19.5,60.3,0.3,31.2,–,–,–,–
CC(C(=O)OCCC[Se]C#N)c1cccc(C(=O)c2ccccc2)c1 (stereo not given),19.7,12.6,12.6,8.3,67.6,–,57.1,Active,–,–,–
N#C[Se]CCCOC(=O)c1ccccc1Nc1cccc(C(F)(F)F)c1,8.4,13.7,7.5,14.2,76.1,0.5,51.5,–,–,–,–
CC(=O)Oc1ccccc1C(=O)OCCC[Se]C#N,14.5,17.3,11.2,8.9,78.3,0.3,27.3,–,–,–,–
CC(C(=O)OCCC[Se]C(F)(F)F)c1cccc(C(=O)c2ccccc2)c1 (stereo not given),9.5,4.8,8.8,6.5,128,0.7,66.3,Active,Active,Active,Active
COc1ccc2c(c1)c(CC(=O)OCCC[Se]C(F)(F)F)c(C)n2C(=O)c1ccc(Cl)cc1,10.5,7.3,7.8,9.3,62.6,0.4,36.6,–,–,–,–
CCc1cccc2c3c([nH]c12)C(CC)(CC(=O)OCCC[Se]C(F)(F)F)OCC3 (stereo not given),10.4,18.5,19.7,8.7,86.4,0.4,41.4,Active,–,–,–
COc1ccc2cc(C(C)C(=O)OCCC[Se]C(F)(F)F)ccc2c1 (stereo not given),16.3,10.8,18.4,12.4,91.4,–,37,–,–,–,–
CC1=C(CC(=O)OCCC[Se]C#N)c2cc(F)ccc2/C1=C\c1ccc([S+](C)[O-])cc1 (stereo not given),28.6,17.5,22.3,31.3,91.3,0.5,45.7,Active,–,–,–
Cc1cccc(Nc2ccccc2C(=O)OCCC[Se]C(F)(F)F)c1C,13.3,19.6,24.5,8.5,77.6,0.3,23.3,–,–,–,–
CC(C(=O)OCCC[Se]C#N)c1ccc(-c2ccccc2)c(F)c1 (stereo not given),27.5,29.4,19.7,22.4,86.5,–,17.2,–,–,–,–
O=c1[nH]cc(F)c(=O)[nH]1 [FLUOROURACIL],7.8,15.4,9.5,–,–,–,–,–,–,–,–
COc1ccc2c(c1)c(CC(=O)OCCC[Se]C#N)c(C)n2C(=O)c1ccc(Cl)cc1,32.4,35.5,21.8,29.3,72.4,0.4,44.3,–,–,–,–
COc1ccc2cc([C@H](C)C(=O)O)ccc2c1 [NAPROXEN],> 50,> 50,> 50,> 50,–,–,–,–,–,–,–
